Test results from ChEMBL document CHEMBL2439982, “Synthesis and study of antiproliferative, antitopoisomerase II, DNA-intercalating and DNA-damaging activities of arylnaphthalimides” (Bioorg Med Chem, 2013).
Activity calls are given as the source filed them. The calls are words filed in the database; no cut-off is given here.

Legend:
HEL = assay: Antiproliferative activity against human HEL cells after 48 hrs by MTT assay; format: functional, cell-based
In short: (§1)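 Cells seeded at 10,000 per well; compound or vehicle (0.1% DMSO final) added 24 h after plating and left 48 h. MTT added at 0.5 mg/mL final for 3 h at 37 °C, formazan dissolved in SDS–HCl (20% SDS, 0.02 M HCl), absorbance at 570 nm. IC50 by non-linear regression; mean SD, n = 3.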

[1] = molecular target: T1, Type II restriction enzyme XhoI (Xanthomonas vasicola) (UniProt Q9KVZ7); assay: Inhibition of Xanthomonas vasicola Xho1 assessed as inhibition of endonucleolytic cleavage of pBSKS plasmid DNA at 100 uM by agarose gel electrophoresis
T1 sequence (whole entry): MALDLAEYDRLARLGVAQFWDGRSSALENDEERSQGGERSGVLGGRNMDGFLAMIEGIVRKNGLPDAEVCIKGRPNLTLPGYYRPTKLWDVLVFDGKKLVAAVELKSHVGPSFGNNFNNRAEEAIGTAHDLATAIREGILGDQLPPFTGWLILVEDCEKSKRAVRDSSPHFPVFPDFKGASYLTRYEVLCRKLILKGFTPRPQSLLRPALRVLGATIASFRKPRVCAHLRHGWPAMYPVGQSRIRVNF
In short: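 XhoI digestion of pBSKS plasmid, which carries a single XhoI site, run like the Topo I reaction with compounds at 100 µM in 1% DMSO. Actinomycin D as intercalator control. Agarose gel separates supercoiled, nicked intermediate and linear product.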

Saccharomyces cerevisiae [2] = assay: Cell cycle arrest in Saccharomyces cerevisiae W3749-14C harboring RAD52-YFP assessed as accumulation at G2 Phase at 100 uM after 3 hrs; format: functional, organism-based
In short: (§2)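 RAD52-YFP yeast (W3749-14C) growing asynchronously treated 3 h at 25 °C with 100 µM compound in 1% DMSO; DMSO and phleomycin 25 µg/mL as controls. Cells micrographed. Mononucleated budded cells with bud over two-thirds mother size scored as G2-arrested. Foci per cell = total YFP foci / total cells.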

SK-BR-3 = assay: Antiproliferative activity against human SKBR3 cells after 48 hrs by MTT assay; format: functional, cell-based; conditions: SK-BR-3, 48 h; in short: as §1
[3] = molecular target: DNA topoisomerase 2-alpha (Homo sapiens) (UniProt P11388); assay: Inhibition of human DNA topoisomerase 2alpha-mediated relaxation of supercoiled pRYG plasmid DNA assessed as formation of linearized DNA at 100 uM after 30 mins by agarose gel electrophoresis relative to vehicle-treated control in presence of ethidium bromide
In short: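 Cleavage-complex assay set up as the Topo IIα relaxation reaction, but with 10 units of hTopoIIα added 1–3 min before 100 µM compound in 1% DMSO. Etoposide as positive control. Electrophoresis in TAE containing 0.5 µg/mL ethidium bromide to resolve the linearized intermediate.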

Saccharomyces cerevisiae [4] = assay: Growth inhibition of Saccharomyces cerevisiae FM588 expressing wild type rad52 gene at 1 to 100 uM after 24 hrs by spectrophotometry; format: functional, organism-based
[5] = molecular target: DNA topoisomerase 2-alpha (Homo sapiens) (UniProt P11388); assay: Inhibition of human DNA topoisomerase 2alpha-mediated DNA cleavage assessed as decrease in relaxation of supercoiled pRYG plasmid at 60 uM after 30 mins by agarose gel electrophoresis
In short: (§3)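 Human Topo IIα, 1–2 units, with 250 ng supercoiled pRYG and 1 mM ATP in 5 mM Tris-HCl pH 7.5, 12.5 mM NaCl, 1 mM MgCl2, 0.5 mM DTT, 10 µg/mL albumin. Compound added in DMSO, 1% final. Incubated 37 °C for 30 min, stopped with SDS/EDTA, proteinase K digestion. 1% agarose in TBE without ethidium bromide, stained afterwards. Inhibition scored at 100, 60 and 30 µM.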

Saccharomyces cerevisiae [6] = assay: Induction of DNA repair in Saccharomyces cerevisiae W3749-14C harboring Rad52-YFP assessed as increase in Rad52 foci formation at 100 uM after 3 hrs; format: functional, organism-based; in short: as §2
MCF7 = assay: Antiproliferative activity against human MCF7 cells after 48 hrs by MTT assay; format: functional, cell-based; conditions: MCF7, 48 h; in short: as §1
[7] = molecular target: T2, DNA topoisomerase 1 (Homo sapiens) (UniProt P11387); assay: Inhibition of DNA topoisomerase 1 (unknown origin)-mediated relaxation of supercoiled pBSKS plasmid DNA assessed as formation of nicked form of DNA at 1 00 uM after 30 mins by agarose gel electrophoresis in presence of ethidium bromide
T2 sequence (whole entry): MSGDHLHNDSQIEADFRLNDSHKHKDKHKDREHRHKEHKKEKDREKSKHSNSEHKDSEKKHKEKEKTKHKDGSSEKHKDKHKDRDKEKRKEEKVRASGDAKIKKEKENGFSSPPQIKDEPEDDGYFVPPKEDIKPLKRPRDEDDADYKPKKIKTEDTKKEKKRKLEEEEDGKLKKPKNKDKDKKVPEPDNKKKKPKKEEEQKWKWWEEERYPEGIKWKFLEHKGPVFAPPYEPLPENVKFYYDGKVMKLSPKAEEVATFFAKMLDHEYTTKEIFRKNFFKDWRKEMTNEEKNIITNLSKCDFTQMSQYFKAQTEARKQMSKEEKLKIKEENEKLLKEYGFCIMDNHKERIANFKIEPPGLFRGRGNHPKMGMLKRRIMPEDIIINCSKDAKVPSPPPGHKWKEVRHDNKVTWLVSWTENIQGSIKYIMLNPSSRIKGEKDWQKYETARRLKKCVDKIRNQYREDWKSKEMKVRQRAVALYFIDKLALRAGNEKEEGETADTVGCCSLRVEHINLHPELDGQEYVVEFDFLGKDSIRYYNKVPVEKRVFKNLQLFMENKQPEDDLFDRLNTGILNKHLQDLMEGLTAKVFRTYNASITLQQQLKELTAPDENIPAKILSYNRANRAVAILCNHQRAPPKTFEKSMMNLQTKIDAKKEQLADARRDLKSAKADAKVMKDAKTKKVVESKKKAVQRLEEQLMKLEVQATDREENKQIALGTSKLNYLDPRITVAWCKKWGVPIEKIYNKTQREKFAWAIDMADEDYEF

[8] = molecular target: T2, DNA topoisomerase 1 (Homo sapiens); assay: Inhibition of DNA topoisomerase 1 (unknown origin)-mediated DNA cleavage assessed as decrease in relaxation of supercoiled pBSKS plasmid at 1 00 uM after 30 mins by agarose gel electrophoresis
[9] = molecular target: DNA topoisomerase 2-alpha (Homo sapiens) (UniProt P11388); assay: Inhibition of human DNA topoisomerase 2alpha-mediated DNA cleavage assessed as decrease in relaxation of supercoiled pRYG plasmid at 100 uM after 30 mins by agarose gel electrophoresis; in short: as §3
Saccharomyces cerevisiae [10] = assay: Growth inhibition of isogenic rad52-deficient Saccharomyces cerevisiae FM588 at 1 to 100 uM after 24 hrs by spectrophotometry; format: functional, organism-based
[11] = molecular target: DNA topoisomerase 2-alpha (Homo sapiens) (UniProt P11388); assay: Inhibition of human DNA topoisomerase 2alpha-mediated DNA cleavage assessed as decrease in relaxation of supercoiled pRYG plasmid at 30 uM after 30 mins by agarose gel electrophoresis; in short: as §3

Chain of DNA topoisomerase 2-alpha (Homo sapiens) (P11388 whole entry): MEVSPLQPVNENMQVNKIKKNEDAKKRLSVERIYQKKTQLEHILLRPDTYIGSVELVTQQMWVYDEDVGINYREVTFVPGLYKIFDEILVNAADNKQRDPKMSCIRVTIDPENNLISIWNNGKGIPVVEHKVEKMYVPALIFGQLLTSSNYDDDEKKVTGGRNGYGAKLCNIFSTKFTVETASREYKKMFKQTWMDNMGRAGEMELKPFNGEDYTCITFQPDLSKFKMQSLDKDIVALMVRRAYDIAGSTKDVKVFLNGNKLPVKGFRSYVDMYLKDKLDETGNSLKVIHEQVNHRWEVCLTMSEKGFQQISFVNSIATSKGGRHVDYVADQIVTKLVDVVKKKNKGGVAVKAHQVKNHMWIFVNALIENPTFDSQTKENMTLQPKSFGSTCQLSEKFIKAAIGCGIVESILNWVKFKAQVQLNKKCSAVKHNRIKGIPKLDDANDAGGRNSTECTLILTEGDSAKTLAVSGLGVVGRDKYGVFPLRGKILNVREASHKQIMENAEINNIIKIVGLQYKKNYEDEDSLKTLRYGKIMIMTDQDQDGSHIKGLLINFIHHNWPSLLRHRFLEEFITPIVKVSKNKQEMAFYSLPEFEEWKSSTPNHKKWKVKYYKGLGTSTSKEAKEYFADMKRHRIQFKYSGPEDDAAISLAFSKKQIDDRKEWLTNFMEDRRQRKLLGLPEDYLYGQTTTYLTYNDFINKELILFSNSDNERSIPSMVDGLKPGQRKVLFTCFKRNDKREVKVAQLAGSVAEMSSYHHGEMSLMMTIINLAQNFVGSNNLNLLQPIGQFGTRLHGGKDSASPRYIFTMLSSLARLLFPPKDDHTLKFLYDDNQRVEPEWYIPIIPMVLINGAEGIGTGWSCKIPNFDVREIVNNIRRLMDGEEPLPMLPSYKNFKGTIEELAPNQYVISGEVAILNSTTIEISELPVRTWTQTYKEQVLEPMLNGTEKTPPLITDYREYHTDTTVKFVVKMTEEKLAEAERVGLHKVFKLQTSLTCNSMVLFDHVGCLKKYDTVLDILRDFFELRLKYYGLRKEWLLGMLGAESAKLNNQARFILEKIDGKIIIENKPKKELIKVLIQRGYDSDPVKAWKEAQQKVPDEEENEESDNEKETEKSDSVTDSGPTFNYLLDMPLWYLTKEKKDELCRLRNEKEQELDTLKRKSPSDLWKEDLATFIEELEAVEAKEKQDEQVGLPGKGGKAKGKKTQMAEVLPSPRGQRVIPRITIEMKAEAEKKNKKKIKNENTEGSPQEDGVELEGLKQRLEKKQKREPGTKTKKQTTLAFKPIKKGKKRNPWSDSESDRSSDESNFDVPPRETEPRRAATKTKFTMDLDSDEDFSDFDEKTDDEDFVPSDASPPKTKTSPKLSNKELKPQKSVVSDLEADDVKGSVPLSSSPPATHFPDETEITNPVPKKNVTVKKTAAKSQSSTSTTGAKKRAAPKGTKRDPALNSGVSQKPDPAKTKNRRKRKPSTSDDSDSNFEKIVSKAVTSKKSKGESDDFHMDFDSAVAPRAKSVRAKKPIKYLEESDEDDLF

inhibition [1]	IC50 (SK-BR-3) [µM]	inhibition [3]	inhibition [5]	IC50 (MCF7) [µM]	inhibition [7]	inhibition [8]	inhibition [9]	inhibition [11]	Structure (SMILES)	IC50 (HEL) [µM]	Activity (Saccharomyces cerevisiae [2])	growth inhibition (GI) (Saccharomyces cerevisiae [4])	Activity (Saccharomyces cerevisiae [6])	growth inhibition (GI) (Saccharomyces cerevisiae [10])
Active	0.3	Active	Active	0.5	inactive	Active			COc1cccc(-c2cc3c4c(cccc4c2)C(=O)N(CCN(C)C)C3=O)c1	2.7	Active	Active	Active	
	27.6		Active	> 30	inactive	Active			COc1ccc(-c2ccc3c4c(cccc24)C(=O)N(CCN(C)C)C3=O)cc1					
	4.4	Active					Active		CN(C)CCN1C(=O)c2cccc3cc(-c4cccc(O)c4)cc(c23)C1=O	7				Active
	24			24	inactive		inactive		COc1ccccc1-c1ccc2cccc3c2c1C(=O)N(CCN(C)C)C3=O					
	> 30			> 30	inactive		inactive		COc1ccc(-c2ccc3cccc4c3c2C(=O)N(CCN(C)C)C4=O)cc1					inactive
	1.2	Active	Active						CN(C)CCN1C(=O)c2cccc3cc(-c4cccc(C(F)(F)F)c4)cc(c23)C1=O	1.6	Active	Active	Active	
	11.9			25.7	inactive		Active		COc1ccccc1-c1cc2c3c(cccc3c1)C(=O)N(CCN(C)C)C2=O					
	> 30			> 30	inactive	Active	Active		COc1cccc(-c2ccc3c4c(cccc24)C(=O)N(CCN(C)C)C3=O)c1					
	14.2	Active					inactive		CN(C)CCN1C(=O)c2cccc3cc(-c4cccc(N)c4)cc(c23)C1=O	13.5				Active
	0.8	Active						Active	CN(C)CCN1C(=O)c2cccc3cc(-c4ccccc4)cc(c23)C1=O	6	Active	Active	Active	
	> 30			> 30					COc1cccc(-c2ccc3cccc4c3c2C(=O)N(CCN(C)C)C4=O)c1					
	1.2	Active						Active	CN(C)CCN1C(=O)c2cccc3cc(-c4cccc([N+](=O)[O-])c4)cc(c23)C1=O	0.6	Active	Active	Active	
	1.5			7.6	inactive		Active		COc1ccc(-c2cc3c4c(cccc4c2)C(=O)N(CCN(C)C)C3=O)cc1					Active
	> 30			> 30	inactive		inactive		COc1ccccc1-c1ccc2c3c(cccc13)C(=O)N(CCN(C)C)C2=O					inactive

Structure (SMILES)	inhibition [1]	IC50 (SK-BR-3) [µM]	inhibition [3]	inhibition [5]	IC50 (MCF7) [µM]	inhibition [7]	inhibition [8]	inhibition [9]	inhibition [11]	IC50 (HEL) [µM]	Activity (Saccharomyces cerevisiae [2])	growth inhibition (GI) (Saccharomyces cerevisiae [4])	Activity (Saccharomyces cerevisiae [6])	growth inhibition (GI) (Saccharomyces cerevisiae [10])
CN(C)CCN1C(=O)c2cccc3cc(N)cc(c23)C1=O [AMONAFIDE]		7.4	Active	Active						3.4		inactive		Active
